Source: ChEMBL document CHEMBL1125427, “Synthesis of 3-(2-pyridylethyl)benzoxazolinone derivatives: potent analgesic and antiinflammatory compounds inhibiting prostaglandin E2” (1992)

What was measured:
Type in all cases: functional
[1] = test system: Mus musculus; test: Gastric ulcerogenic activity at a dose of 100 mg/kg
How it was run: (§1)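 Mice fasted 24 h with water available. Compound in methyl cellulose vehicle given by oral gavage at 0.5 mL/100 g body weight. Animals were killed after 4 h and stomachs examined for lesions under a dissecting microscope. Read-out: ulcer incidence per group of 8 and lesion length (mm/mouse ± SE).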

[2] = species on record: Mus musculus; test: Analgesic activity in mice; design: concentration or dose not given beside the values
How it was run: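 Female albino mice (22 ± 2 g, local breed), groups of eight, dosed orally at 100 mg/kg as a suspension in 5% gum arabic syrup. After 1 h, 3% acetic acid was given ip at 300 mg/kg. Stretches were counted over 10 min, starting 5 min after injection. Percent activity = |n − n'|/n × 100 against syrup-only controls (n = 6).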

[3] = test system: Mus musculus; test: The compound was evaluated for inhibition of edema induced by arachidonic acid at 1 mg/mL
How it was run: (§2)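 Mice, six per group, dosed orally at 100 mg/kg. After 60 min, 0.01 mL of phlogistic agent (arachidonic acid or bradykinin) was injected subcutaneously into the right hind paw plantar surface. Edema was measured by dial thickness gauge and the effect expressed as percent inhibition.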

[4] = test system: Mus musculus; test: Gastric ulcerogenic activity at a dose of 300 mg/kg: 8 mice were considered for the test; how it was run: as §1
[5] = test system: Mus musculus; test: The compound was evaluated for inhibition of edema induced by serotonin at 250 ug/mL
How it was run: (§3)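 Female albino mice (22 ± 2 g, local breed), six per group, housed in eights with free food and water, acclimatised at least 2 days. Compound given orally at 100 mg/kg; 60 min later 0.01 mL of the phlogistic agent (histamine or serotonin) injected subcutaneously into the right hind paw plantar surface. Paw edema measured with a dial thickness gauge; effect expressed as percent inhibition.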

[6] = test system: Mus musculus; test: The compound was evaluated for inhibition of edema induced by PGE at […]
How it was run: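 Mice, six per group, dosed orally at 100 mg/kg. After 60 min, PGE2 (20 μg/0.01 mL) was injected subcutaneously into the right hind paw plantar surface. Edema was measured with a dial thickness gauge and the effect expressed as percent inhibition.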

[7] = test system: Mus musculus; test: The compound was evaluated for inhibition of edema induced by bradykinin at 100 ug/mL; how it was run: as §2
[8] = test system: Mus musculus; test: Gastric ulcerogenic activity at a dose of 60 mg/kg; how it was run: as §1
[9] = test system: Mus musculus; test: Intestinal ulcerogenic activity at a dose of 100 mg/kg
How it was run: (§4)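 Fed animals were gavaged with compound on 3 consecutive days and killed 24 h after the last dose. Intestines were examined for ulcers. Read-out: ulcer incidence per group of 8 and lesion length (mm/mouse ± SE).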

[10] = test system: Mus musculus; test: Inhibitory activity against carrageenan induced paw edema in mice; design: concentration or dose not given beside the values
[11] = test system: Mus musculus; test: Gastric ulcerogenic activity at a dose of 100 mg/kg: 8 mice were considered for the test; how it was run: as §1
[12] = test system: Mus musculus; test: Intestinal ulcerogenic activity at a dose of 60 mg/kg; how it was run: as §4
[13] = test system: Mus musculus; test: Gastric ulcerogenic activity at a dose of 60 mg/kg: 8 mice were considered for the test; how it was run: as §1
[14] = test system: Mus musculus; test: Antiinflammatory activity against CPE in mice following peroral administration of 60 mg/kg; settings: route oral
How it was run: (§5)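 Female albino mice (22 ± 2 g), six per group, dosed orally. After 60 min, 0.01 mL of 2% carrageenan was injected subcutaneously into the right hind paw plantar surface. Edema was read with a dial thickness gauge 3 h later. ED50 was given in mg/kg po with 95% confidence limits.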

[15] = test system: Mus musculus; test: Intestinal ulcerogenic activity at a dose of 60 mg/kg:group of 8 mouse considered for the test; how it was run: as §4
[16] = test system: Mus musculus; test: Gastric ulcerogenic activity at a dose of 300 mg/kg; how it was run: as §1
[17] = test system: Mus musculus; test: Intestinal ulcerogenic activity at a dose of 300 mg/kg; how it was run: as §4
[18] = test system: Mus musculus; test: Intestinal ulcerogenic activity at a dose of 300 mg/kg: 8 mice were considered for the test; how it was run: as §4
[19] = test system: Mus musculus; test: The compound was evaluated for inhibition of edema induced by histamine at 10 mg/mL; how it was run: as §3
[20] = test system: Mus musculus; test: Intestinal ulcerogenic activity at a dose of 100 mg/kg: 8 mice were considered for the test; how it was run: as §4
[21] = test system: Mus musculus; test: Intestinal ulcerogenic activity at a dose of 60 mg/kg: 8 mice were considered for the test; how it was run: as §4
[22] = test system: Mus musculus; test: Antiinflammatory activity against CPE in mice following peroral administration of 30 mg/kg; settings: route oral; how it was run: as §5
[23] = test system: Mus musculus; test: Intestinal ulcerogenic activity at a dose of 100 mg/kg: group of 8 mice were considered for the test; how it was run: as §4
[24] = test system: Mus musculus; test: Gastric ulcerogenic activity at a dose of 300 mg/kg:group of 8 mouse considered for the test; how it was run: as §1
[25] = test system: Mus musculus; test: Intestinal ulcerogenic activity at a dose of 30 mg/kg: group of 8 mice were considered for the test; how it was run: as §4
[26] = test system: Mus musculus; test: Gastric ulcerogenic activity at a dose of 30 mg/kg:group of 8 mouse considered for the test; how it was run: as §1
[27] = test system: Mus musculus; test: Intestinal ulcerogenic activity at a dose of 300 mg/kg: group of 8 mice were considered for the test; how it was run: as §4
[28] = test system: Mus musculus; test: Gastric ulcerogenic activity at a dose of 30 mg/kg; how it was run: as §1
[29] = test system: Mus musculus; test: Intestinal ulcerogenic activity at a dose of 30 mg/kg; how it was run: as §4
[30] = test system: Mus musculus; test: Gastric ulcerogenic activity at a dose of 100 mg/kg:group of 8 mouse considered for the test; how it was run: as §1
[31] = test system: Mus musculus; test: Intestinal ulcerogenic activity at a dose of 10 mg/kg; how it was run: as §4
[32] = test system: Mus musculus; test: Gastric ulcerogenic activity at a dose of 10 mg/kg; how it was run: as §1
[33] = test system: Mus musculus; test: Antiinflammatory activity against CPE in mice following peroral administration of 10 mg/kg; settings: route oral; how it was run: as §5
[34] = test system: Mus musculus; test: The compound was evaluated for inhibition of edema induced by bradykinin at 100 micro g/mL; how it was run: as §2
[35] = test system: Mus musculus; test: Intestinal ulcerogenic activity at a dose of 10 mg/kg; 8 mice were considered for the test; how it was run: as §4
[36] = test system: Mus musculus; test: Inhibitory activity against carrageenan induced mouse paw edema in mice.
[37] = test system: Mus musculus; test: Gastric ulcerogenic activity at a dose of 10 mg/kg: 8 mice were considered for the test; how it was run: as §1
[38] = test system: Mus musculus; test: The compound was evaluated for inhibition of edema induced by serotonin at 250 micro g/mL; how it was run: as §3

O=c1oc2ccc(Cl)cc2n1CCc1ccccn1
Lesion length [1]: 0.2 mm mice-1 | Analgesic activity [2]: 96.96% | Inhibition [3]: 42% | Ulcer incidence [4]: 4 number/group | Inhibition [5]: 10.5% | Inhibition [6]: 64.8% | Inhibition [7]: 7% | Lesion length [8]: 0 mm mice-1 | Lesion length [9]: 0 mm mice-1 | Inhibition [10]: 62.3% | Ulcer incidence [11]: 1 number/group | Lesion length [12]: 0 mm mice-1 | Ulcer incidence [13]: 0 number/group | ED50 [14]: 63 mg/kg | Ulcer incidence [15]: 0 number/group | Lesion length [16]: 0.9 mm mice-1 | Lesion length [17]: 0.1 mm mice-1 | Ulcer incidence [18]: 1 number/group | Inhibition [19]: 9% | Ulcer incidence [20]: 0 number/group

O=c1oc2ccccc2n1CCc1ccncc1
Lesion length [1]: 0 mm mice-1 | Analgesic activity [2]: 96.06% | Ulcer incidence [21]: 0 number/group | Inhibition [3]: 38.9% | Ulcer incidence [4]: 5 number/group | Inhibition [5]: 9.4% | Inhibition [6]: 62.2% | Inhibition [7]: 6.4% | Lesion length [8]: 0 mm mice-1 | Lesion length [9]: 0 mm mice-1 | Inhibition [10]: 59.1% | Ulcer incidence [11]: 0 number/group | Lesion length [12]: 0 mm mice-1 | Ulcer incidence [13]: 0 number/group | ED50 [14]: 57 mg/kg | Lesion length [16]: 0.9 mm mice-1 | Lesion length [17]: 0.1 mm mice-1 | Ulcer incidence [18]: 2 number/group | Inhibition [19]: 7.6% | Ulcer incidence [20]: 0 number/group

COc1ccc(C(=O)c2ccc3c(c2)oc(=O)n3CCc2ccccn2)cc1
Analgesic activity [2]: 80.34% | Inhibition [3]: 40% | Inhibition [5]: 9.9% | Inhibition [7]: 13% | Inhibition [10]: 30.8% | Inhibition [19]: 5.4%

O=C(c1ccc2c(c1)oc(=O)n2CCc1ccccn1)c1ccccc1Cl
ED50 [22]: 25.5 mg/kg | Lesion length [1]: 0 mm mice-1 | Analgesic activity [2]: 91.74% | Inhibition [3]: 46% | Ulcer incidence [23]: 0 number/group | Inhibition [5]: 18.2% | Inhibition [6]: 53% | Inhibition [7]: 6.4% | Ulcer incidence [24]: 2 number/group | Lesion length [9]: 0 mm mice-1 | Inhibition [10]: 37.1% | Lesion length [16]: 0.4 mm mice-1 | Ulcer incidence [25]: 0 number/group | Ulcer incidence [26]: 0 number/group | Lesion length [17]: 0.2 mm mice-1 | Inhibition [19]: 5% | Ulcer incidence [27]: 0 number/group | Lesion length [28]: 0 mm mice-1 | Lesion length [29]: 0 mm mice-1 | Ulcer incidence [30]: 0 number/group

O=c1oc2ccccc2n1CCc1ccccn1
Analgesic activity [2]: 92.17% | Ulcer incidence [21]: 0 number/group | Inhibition [3]: 41.3% | Ulcer incidence [4]: 4 number/group | Inhibition [5]: 10.2% | Inhibition [6]: 56.2% | Inhibition [7]: 6% | Lesion length [8]: 0 mm mice-1 | Lesion length [9]: 0 mm mice-1 | Inhibition [10]: 55.2% | Ulcer incidence [11]: 1 number/group | Lesion length [12]: 0 mm mice-1 | Ulcer incidence [13]: 0 number/group | ED50 [14]: 55 mg/kg | Lesion length [16]: 0.7 mm mice-1 | Lesion length [17]: 0.07 mm mice-1 | Ulcer incidence [18]: 0 number/group | Inhibition [19]: 5.5% | Ulcer incidence [20]: 0 number/group

CC(=O)c1ccc2c(c1)oc(=O)n2CCc1ccncc1
Analgesic activity [2]: 38.46% | Inhibition [10]: 10.3%

CC(=O)c1ccc2c(c1)oc(=O)n2CCc1ccccn1
Analgesic activity [2]: 48.74% | Inhibition [10]: 5.6%

O=C(c1ccccc1Cl)c1cc2oc(=O)n(CCc3ccccn3)c2cc1Cl
Analgesic activity [2]: 72.67% | Inhibition [3]: 37% | Inhibition [5]: 9% | Inhibition [7]: 7.6% | Inhibition [10]: 19.7% | Inhibition [19]: 10%

O=C(c1ccccc1)c1ccc2c(c1)oc(=O)n2CCc1ccccn1
Analgesic activity [2]: 79.49% | Inhibition [3]: 32% | Inhibition [5]: 9.8% | Inhibition [7]: 11% | Inhibition [10]: 37.1% | Inhibition [19]: 6%

O=C(c1ccc2c(c1)oc(=O)n2CCc1ccncc1)c1ccccc1Cl
Analgesic activity [2]: 84.35% | Inhibition [3]: 39% | Inhibition [5]: 10% | Inhibition [7]: 7% | Inhibition [10]: 38.6% | Inhibition [19]: 7.4%

O=C(c1ccccc1)c1ccc2c(c1)oc(=O)n2CCc1ccncc1
Analgesic activity [2]: 85.47% | Inhibition [3]: 36.5% | Inhibition [5]: 14.1% | Inhibition [7]: 10% | Inhibition [10]: 46.5% | Inhibition [19]: 8.5%

COc1ccc(C(=O)c2ccc3c(c2)oc(=O)n3CCc2ccncc2)cc1
Analgesic activity [2]: 75.21% | Inhibition [3]: 32% | Inhibition [5]: 15% | Inhibition [7]: 10% | Inhibition [10]: 25.9% | Inhibition [19]: 8%

COc1ccc2c(c1)c(CC(=O)O)c(C)n2C(=O)c1ccc(Cl)cc1 [INDOMETHACIN]
Lesion length [31]: 0.4 mm mice-1 | Lesion length [32]: 0.6 mm mice-1 | Inhibition [3]: 37% | ED50 [33]: 7.5 mg/kg | Inhibition [34]: 13.4% | Ulcer incidence [35]: 8 number/group | Inhibition [36]: 21.1% | Inhibition [19]: 14.7% | Ulcer incidence [37]: 7 number/group | Inhibition [38]: 10.3%
